# Measurements reported in ChEMBL document CHEMBL1142281, “New 1,2,3,4-tetrahydroisoquinoline derivatives as modulators of proteolytic cleavage of amyloid precursor proteins” (Bioorg Med Chem, 2008).
# pIC50: −log10 of the molar value. Activity calls are given as the source filed them. No cut-off for these calls is given here.
# Legend:
# [1] = Lipophilicity, log P of the compound; assay type: physicochemical; details: octanol/water
# [2] = target: Mitogen-activated protein kinase; ERK1/ERK2 (Homo sapiens) (UniProt P27361+P28482); test: Activation of ERK1/2 in T20 cells at 10 uM relative to nontreated cells; assay type: cell-based
# Chain of Mitogen-activated protein kinase; ERK1/ERK2 (Homo sapiens) (P27361 whole entry, looked up): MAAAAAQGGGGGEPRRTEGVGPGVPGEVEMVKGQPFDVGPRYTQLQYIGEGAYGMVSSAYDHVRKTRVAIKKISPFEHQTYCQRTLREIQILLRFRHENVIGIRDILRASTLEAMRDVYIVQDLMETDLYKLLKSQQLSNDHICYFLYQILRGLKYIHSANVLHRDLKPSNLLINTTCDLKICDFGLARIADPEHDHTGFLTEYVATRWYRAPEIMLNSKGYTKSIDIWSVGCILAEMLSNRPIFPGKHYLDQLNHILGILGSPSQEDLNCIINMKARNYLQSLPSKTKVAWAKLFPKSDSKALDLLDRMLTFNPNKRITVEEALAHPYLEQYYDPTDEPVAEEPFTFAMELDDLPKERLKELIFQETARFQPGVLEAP
# Chain of Mitogen-activated protein kinase; ERK1/ERK2 (Homo sapiens) (P28482 whole entry, looked up): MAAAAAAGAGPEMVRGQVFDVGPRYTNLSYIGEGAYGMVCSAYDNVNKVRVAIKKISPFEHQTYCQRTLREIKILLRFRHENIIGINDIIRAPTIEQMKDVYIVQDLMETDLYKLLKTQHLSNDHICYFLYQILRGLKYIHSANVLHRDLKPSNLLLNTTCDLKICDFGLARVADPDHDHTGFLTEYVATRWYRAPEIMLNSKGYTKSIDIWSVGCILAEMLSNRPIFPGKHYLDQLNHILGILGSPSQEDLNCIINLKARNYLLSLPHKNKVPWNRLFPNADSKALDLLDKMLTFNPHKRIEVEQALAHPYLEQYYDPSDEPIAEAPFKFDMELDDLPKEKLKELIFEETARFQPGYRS
# Method in brief: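 T20 cells plated at 5 × 10⁵/well, grown 18 h at 37 °C, then 18 h with tetracycline 1 µg/ml. Medium switched to DMEM with 0.5% FBS and compounds added at 10 µM. Lysis in Tris-HCl pH 8.0 buffer with Triton X-100 and inhibitors; 50 lg protein run on 12% SDS-PAGE and immunoblotted for phospho-ERK1/2 and total ERK1/2. Read-out p-ERK/ERK % of untreated; three experiments.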
# [3] = Inhibition of monoamino oxidase B from F344/N rat brain cortex
# [4] = tested on: T20; test: Inhibition of gamma secretase in T20 cells assessed as amyloid precursor protein cleavage at 10 uM after 24 hrs by luciferase reporter gene assay; assay type: cell-based; parameters: scale not given: the % may be the effect or the level left
# Method in brief: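 T20 cells (stable C99-luciferase reporter line, kept in hygromycin/blasticidin/zeocin medium) plated 2 × 10⁴/well and held 24 h at 37 °C. Compounds added at 10 µM final with tetracycline 1 µg/ml for 24 h at 37 °C. Luminescence read with Steady-Glo reagent as fold luciferase activation versus DMSO; triplicates.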
# [5] = Increase in sAPP alpha secretion in gamma-30 cells; assay type: functional, cell-based
# Method in brief: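 Conditioned media from c-30 cells (full-length APP with human PS1, Aph-1a2, Pen-2), normalised to lysate protein content. Immunoprecipitated with rabbit polyclonal anti-Ab1–17, separated by SDS–PAGE and Western blotted with mouse monoclonal 6E10 to detect sAPPa.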
SMILES,logP [1],Activity [2],pIC50 [3],Activity [4],Activity [5]
O=C(Oc1ccc2c(c1)CN(CC1CC1)CC2)N1CCCCC1,3.09,155%,4.94,35%,Active
CCN(C)C(=O)Oc1ccc2c(c1)CN(CC1CC1)CC2,2.69,131%,4.89,35%,Active
C#CCN1CCc2ccc(OC(=O)N3CCOCC3)cc2C1,1.57,–,4.73,–,–
O=C(Oc1ccc2c(c1)CN(CC1CC1)CC2)N1CCOCC1,2.29,138%,4.73,35%,Active
C#CCN1CCc2ccc(OC(=O)N(C)CC)cc2C1,2.25,–,4.67,–,–
C#CCN[C@@H]1CCc2ccccc21 [RASAGILINE],2.29,131%,5.68,–,–
O=C(Oc1ccc2c(c1)CN(CC1CC1)CC2)N1CCCC1,2.67,–,4.83,–,–
C#CCN1CCc2ccc(OC(=O)N3CCCC3)cc2C1,2.23,–,4.86,–,–
C#CCN1CCc2ccc(OC(=O)N3CCCCC3)cc2C1,2.63,–,4.80,–,–
